Experimental data of several laboratories.
Lines come from different studies, so protocols differ.

c1ccc(-c2nc(N3CCC(c4ccccn4)C3)c3ccccc3n2)nc1 (stereo not drawn) — Tmax (female BALB/c mouse; plasma; oral; 50 mg/kg): 78 min
CS(=O)(=O)CCNCc1ccc(-c2ccc3ncnc(Nc4ccc(OCc5cccc(F)c5)c(Cl)c4)c3c2)o1 — Tmax (nude mouse; plasma; oral; 50 mg/kg; single dose): 60 min
Cc1ncsc1-c1ccc(CNC(=O)[C@@H]2C[C@@H](O)CN2C(=O)[C@@H](NC(=O)CCCCCCCCCCCC(=O)NCCCCC#Cc2cccc(-c3nn(-c4nc(C(=O)O)cs4)c(CC4CC4)c3Cc3ccc(S(N)(=O)=O)cc3)c2)C(C)(C)C)cc1 — Tmax (male Swiss mouse; plasma; intraperitoneal; 5 mg/kg; single dose): 480 min
CC1(C)CC[C@]2(C(=O)O)CC[C@]3(C)C(=CC[C@@H]4[C@@]5(C)C[C@@H](O)[C@H](OC(=O)/C=C/c6ccc(O)cc6)C(C)(C)[C@@H]5CC[C@]43C)[C@@H]2C1 (relative stereo) — Tmax (mouse; plasma; intraperitoneal; 85 µmol/kg; single dose): 30 min
COc1ccc2c3c1O[C@H]1C[C@@H](OC(=O)c4ccccc4)C=C[C@@]31CCN(C)C2 — Tmax (mouse; brain; intravenous; 3 mg/kg): 3 min
CCc1ccc(Cc2cc([C@@H]3O[C@H](CO)[C@@H](O)[C@H](O)[C@H]3O)cc3c2CCC3)cc1 — Tmax (male C57BL/6 mouse; plasma; oral; 3 mg/kg): 30 min
CNC(=O)[C@H](Cc1c[nH]cn1)NC(=O)CN(CCCc1ccccc1)CC(=O)O — Tmax (male C57BL/6 mouse; plasma; intraperitoneal; 30 mg/kg): 10 min
CSc1cc(Oc2ccnc3[nH]c(=O)cnc23)ccc1NC(=O)Nc1cc(C(C)(C)C)nn1-c1ccccc1 — Tmax (BALB/c mouse; plasma; oral; 10 mg/kg): 180 min
CC(C)c1cnn2c(NCc3ccccc3)cc(NC[C@H]3CCNC[C@@H]3O)nc12 — Tmax (female nude mouse; tumour; oral; 100 mg/kg; tumour-bearing): 360 min
CNCCN(C)c1cc(C#N)cc(CCc2cc(C)cc(N)n2)c1 — Tmax (male BALB/c mouse; plasma; oral; 10 mg/kg): 15 min
CN1CCC[C@H](CN2c3ccccc3Sc3ccccc32)C1.O=C(O)CCC(=O)O — Tmax (mouse; plasma; oral; 64 mg/kg; single dose): 120 min
Cc1cc(NC(=O)c2cccc3cc(-c4cccc5[nH]nc(N)c45)ccc23)ccc1F — Tmax (male CD-1 mouse; plasma; oral; 10 mg/kg): 60 min
CNC(=O)c1cc(Oc2ccc(NC(=O)Nc3ccc(Cl)c(C(F)(F)F)c3)c(F)c2)cc[n+]1[O-] — Tmax (mouse; plasma; oral; 10 mg/kg; single dose): 324 min
CC=Cc1ccc(O)c(OC)c1 — Tmax (mouse; plasma; intranasal; 100 mg/kg): 5 min
COc1nc(-c2cc(C)c(N[C@@H](C)c3cc(F)cc(F)c3)nn2)ccc1-n1cnc(C)c1 — Tmax (male CD-1 mouse; plasma; intravenous; 1 mg/kg; single dose): 4.98 min
Cc1cc(C)cc(NC(=O)c2cnn(-c3ccc(C(C)C)cc3)c2C2CCNCC2)c1 — Tmax (SCID mouse; plasma; oral; 50 mg/kg; single dose): ~300 min
OC[C@H]1O[C@@H](c2ccc(Cl)c(Cc3ccc(O[C@H]4CCOC4)cc3)c2)[C@H](O)[C@@H](O)[C@@H]1O — Tmax (CD-1 mouse; plasma; oral; 10 mg/kg): 15 min
COc1ccc(CNc2c3c(nc4ccc(C#N)cc24)CCN(C(C)=O)C3)cc1Cl — Tmax (mouse; plasma; intraperitoneal; 25 mg/kg): 15 min
Cc1ccc(NC(=O)c2ccc(CN3CCN(C)CC3)cc2)cc1Nc1nccc(-c2cncc(-c3oncc3C)c2)n1 — Tmax (male C57BL/6 mouse; plasma; oral; 100 mg/kg/day): 240 min
CNC(=O)[C@H](Cc1c[nH]cn1)NC(=O)CN(CCCc1ccccc1)CC(=O)OC — Tmax (male C57BL/6 mouse; plasma; intraperitoneal; 30 mg/kg): 10 min
COc1ccc2nccc(N3CCc4c(cc(Cn5ccnc5)cc4-c4cn(C)nc4C(F)(F)F)C3=O)c2c1 — Tmax (male CD-1 mouse; plasma; oral; 10 mg/kg): 42 min
Cc1cc(Nc2ccc(S(F)(F)(F)(F)F)cc2)n2ccnc2n1 — Tmax (male Swiss mouse; plasma; oral; 100 mg/kg; single dose): 30 min
COc1ccc(C(O)COc2ccc(-c3csc(-c4ccc(OCC(O)c5ccc(OC)c(OC)c5)cc4)n3)cc2)cc1OC (stereo not drawn) — Tmax (C57BL/6 mouse; plasma; oral; 75 mg/kg): 60 min
CC(C)Oc1c(NC(=O)c2ccc(NC(=O)[C@H](CC(N)=O)NC(=O)c3ccc(NC(=O)c4ccc(C#N)cc4)cc3)cc2)ccc(C(=O)Nc2ccc(C(=O)O)cc2)c1O — Tmax (male CD-1 mouse; plasma; subcutaneous; 5 mg/kg; single dose): 100 min
O=S(=O)(c1ccc(-c2ccc3nccc(Nc4ccncn4)c3c2)cc1)N1CCOCC1 — Tmax (female BALB/c mouse; brain; intraperitoneal; 10 mg/kg): 15 min
O=C(c1cc2cc(F)ccc2[nH]1)c1c[nH]c2c(F)cccc12 — Tmax (female mouse; plasma; intraperitoneal; 6 mg/kg): ~15 min
COc1nc(-c2cc(C)c(N[C@@H](C)c3ccc(F)cc3)nn2)ccc1-n1cnc(C)c1 — Tmax (male CD-1 mouse; plasma; oral; 5 mg/kg; single dose): 60 min
CC(C)(C)c1ccc(O)c(CN(Cc2cc(C(C)(C)C)ccc2O)C2CCC(NC(N)=O)CC2)c1 (stereo not drawn) — Tmax (male C57BL/6 mouse; plasma; intraperitoneal; 25 mg/kg; single dose): 15 min
COc1nc(-c2cc(C)c(N[C@@H](C)c3c(F)cc(F)cc3F)nn2)ccc1-n1cnc(C)c1 — Tmax (male CD-1 mouse; plasma; intravenous; 1 mg/kg; single dose): 4.98 min
C=CC(=O)N1CC2CC(n3nc(-c4ccc(C(=O)Nc5ccccn5)cc4)c4c(N)ncnc43)CC2C1 (stereo not drawn) — Tmax (SCID mouse; plasma; oral; 0.2 mg/kg): 15 min
CC(C)(C)c1cc(NC(=O)Nc2ccc(Oc3ccnc4[nH]c(=O)cnc34)cc2F)n(-c2ccccc2)n1 — Tmax (BALB/c mouse; plasma; intravenous; 2 mg/kg): 4.98 min
COc1cc(OC)c2nccc(N3CCc4c(cc(Cn5ccnc5)cc4-c4cn(C)nc4C(F)(F)F)C3=O)c2c1 — Tmax (male CD-1 mouse; plasma; oral; 50 mg/kg): 42 min
NC(=O)c1cc(Oc2ccc(NC(=O)Nc3ccc(Cl)c(C(F)(F)F)c3)c(F)c2)cc[n+]1[O-] — Tmax (mouse; plasma; oral; 10 mg/kg; single dose): 450 min
CCc1cc(C(=O)NC)c2nccc(N3CCc4c(cc(Cn5ccnc5)cc4-c4cn(C)nc4C(F)(F)F)C3=O)c2c1 — Tmax (male CD-1 mouse; plasma; oral; 150 mg/kg): 30 min
NC[C@@H]1O[C@H](O[C@H]2[C@@H](O)[C@H](O[C@@H]3[C@@H](O)[C@H](N)C[C@H](N)[C@H]3O[C@H]3O[C@H](CO)[C@@H](O)[C@H](O)[C@H]3N)O[C@@H]2CO)[C@H](N)[C@@H](O)[C@@H]1O — Tmax (male BALB/c mouse; plasma; oral; 500 mg/kg): 60 min
CCc1cc(OC)c2nccc(N3CCc4c(cc(Cn5ccnc5)cc4-c4cn(C)nc4C(F)(F)F)C3=O)c2c1 — Tmax (male CD-1 mouse; plasma; oral; 150 mg/kg): 30 min
CN1C(=O)c2ccccc2[S@+]([O-])c2ccc(C(=O)NCCc3cccs3)cc21 — Tmax (male C57BL/6 mouse; brain; intraperitoneal; 30 mg/kg; single dose): 15 min
COc1cc(C(=O)N2CCC(N3CCN(C)CC3)CC2)ccc1Nc1ncc2c(n1)N(C)c1ccccc1C(=O)N2C — Tmax (mouse; plasma; oral; 10 mg/kg): 60 min
Cc1ccc2cncc(N3CCc4c(cc(Cn5ccnc5)cc4-c4cn(C)nc4C(F)(F)F)C3=O)c2c1 — Tmax (male CD-1 mouse; plasma; oral; 10 mg/kg): 18 min
